# Reference: ChEMBL document CHEMBL2150869, “Superpotent [Dmt¹] dermorphin tetrapeptides containing the 4-aminotetrahydro-2-benzazepin-3-one scaffold with mixed μ/δ opioid receptor agonistic properties” (J Med Chem, 2011)
# The source made the active and inactive calls. No cut-off for these calls is given here. Where a SMILES comes first, the peptide text is derived from it. [ ]: non-standard residue; d: D form. Dmt = Cc1cc(O)cc(C)c1C[C@H](N)C(=O)O; dNMeA = CN[C@H](C)C(=O)O; Sar = CNCC(=O)O
# Target: T1, Delta-type opioid receptor (Homo sapiens, UniProt P41143)
# Assay: Agonist activity at human DOR expressed in HEK293 cell membrane assessed as inhibition of forskolin-induced cAMP accumulation by liquid scintillation counting relative to control
# Type: functional, cell membranes
# T1 sequence (P41143 whole entry): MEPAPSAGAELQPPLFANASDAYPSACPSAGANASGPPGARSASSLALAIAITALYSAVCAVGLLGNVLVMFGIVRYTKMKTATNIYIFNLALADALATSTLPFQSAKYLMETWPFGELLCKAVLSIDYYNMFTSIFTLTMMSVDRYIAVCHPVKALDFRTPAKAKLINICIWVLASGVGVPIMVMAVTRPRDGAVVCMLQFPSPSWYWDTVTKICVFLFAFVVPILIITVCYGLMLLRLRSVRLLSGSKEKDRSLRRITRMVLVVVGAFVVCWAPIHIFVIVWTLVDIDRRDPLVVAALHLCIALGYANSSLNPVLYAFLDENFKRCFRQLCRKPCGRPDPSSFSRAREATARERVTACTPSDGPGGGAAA
row,Structure (SMILES),Emax [%]
1,C[C@H](C(=O)N[C@H]1Cc2ccccc2CN(CC(N)=O)C1=O)N1Cc2cc(O)ccc2C[C@H](N)C1=O,79
2,C[C@H](C(=O)N[C@@H](Cc1ccccc1)C(=O)N(C)CC(N)=O)N(C)C(=O)[C@@H](N)Cc1ccc(O)cc1 (H-Y[dNMeA]F[Sar]-NH2),74
3,Cc1cc(O)cc(C)c1C[C@H](N)C(=O)N(C)[C@H](C)C(=O)N[C@@H](Cc1ccccc1)C(=O)N(C)CC(N)=O (H-[Dmt][dNMeA]F[Sar]-NH2),72

# Target: T2, Mu-type opioid receptor (Homo sapiens, UniProt P35372)
# Assay: Agonist activity at human MOR expressed in HEK293 cells assessed as stimulation of ERK1/2 phosphorylation at […] after 2 mins by Western blotting
# Type: functional, cell-based
# Procedure, shortened: (§1)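 HEK293 cells stably expressing the μ- or δ-opioid receptor, serum-starved 16 h, then exposed to ligand at 37 °C for the indicated times. Whole lysates run on 10% SDS-PAGE and immunoblotted for phospho-ERK1/2, with the blot reprobed for total ERK as loading control. Three independent experiments.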
# T2 sequence (P35372 whole entry): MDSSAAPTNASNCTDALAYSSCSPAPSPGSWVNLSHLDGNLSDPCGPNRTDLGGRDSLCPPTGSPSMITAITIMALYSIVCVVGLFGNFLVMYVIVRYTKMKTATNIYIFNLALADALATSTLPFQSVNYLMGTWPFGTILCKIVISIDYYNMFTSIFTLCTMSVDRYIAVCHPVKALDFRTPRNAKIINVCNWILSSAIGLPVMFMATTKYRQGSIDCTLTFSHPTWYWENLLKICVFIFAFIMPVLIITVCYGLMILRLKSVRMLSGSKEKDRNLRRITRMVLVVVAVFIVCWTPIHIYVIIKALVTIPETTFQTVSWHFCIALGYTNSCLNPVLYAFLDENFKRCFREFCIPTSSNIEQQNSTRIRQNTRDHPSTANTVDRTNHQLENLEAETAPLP
row,Structure (SMILES),Activity
1,C[C@H](C(=O)N[C@H]1Cc2ccccc2CN(CC(N)=O)C1=O)N1Cc2cc(O)ccc2C[C@H](N)C1=O,Active

# Target: T3, Opioid receptors; mu and delta (Mus musculus, UniProt P42866+P32300)
# Assay: Agonist activity at MOR/DOR in NMRI mouse frontal cortex assessed as reduction in spinal cord network activity by electrophysiology assay
# Type: functional, tissue-based
# Procedure, shortened: (§2)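 Primary neuronal networks from frontal cortex or spinal cord grown on microelectrode array neurochips for 4 weeks to 3 months. Accumulating concentrations from 1 fM to 100 μM (nine steps), each recorded for 1 h at 37 °C, pH 7.4. Spike rate and burst duration taken from the last 30 min stable phase in 60 s bins. EC50 obtained by logistic dose-response fitting.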
row,Structure (SMILES),EC50
1,C[C@H](C(=O)N[C@H]1Cc2ccccc2CN(CC(N)=O)C1=O)N1Cc2cc(O)ccc2C[C@H](N)C1=O,5.67 ×10⁻⁷ M
2,C[C@H](C(=O)N[C@@H](Cc1ccccc1)C(=O)N(C)CC(N)=O)N(C)C(=O)[C@@H](N)Cc1ccc(O)cc1 (H-Y[dNMeA]F[Sar]-NH2),5 ×10⁻¹² M
3,Cc1cc(O)cc(C)c1C[C@H](N)C(=O)N(C)[C@H](C)C(=O)N[C@@H](Cc1ccccc1)C(=O)N(C)CC(N)=O (H-[Dmt][dNMeA]F[Sar]-NH2),1.29 ×10⁻¹³ M

# Target: T2, Mu-type opioid receptor
# Assay: Agonist activity at human MOR expressed in HEK293 cells assessed as stimulation of ERK1/2 phosphorylation at 1 uM after 2 mins by Western blotting
# Type: functional, cell-based
# Procedure, shortened: as §1
row,Structure (SMILES),Activity
1,C[C@H](C(=O)N[C@@H](Cc1ccccc1)C(=O)N(C)CC(N)=O)N(C)C(=O)[C@@H](N)Cc1ccc(O)cc1 (H-Y[dNMeA]F[Sar]-NH2),Active
2,Cc1cc(O)cc(C)c1C[C@H](N)C(=O)N(C)[C@H](C)C(=O)N[C@@H](Cc1ccccc1)C(=O)N(C)CC(N)=O (H-[Dmt][dNMeA]F[Sar]-NH2),Active

# Organism: Rattus norvegicus
# Assay: Selectivity index, ratio of EC50 for rat brain DOR to EC50 for rat brain MOR by cAMP accumulation assay
row,Structure (SMILES),Ratio EC50
1,C[C@H](C(=O)N[C@@H](Cc1ccccc1)C(=O)N(C)CC(N)=O)N(C)C(=O)[C@@H](N)Cc1ccc(O)cc1 (H-Y[dNMeA]F[Sar]-NH2),293
2,Cc1cc(O)cc(C)c1C[C@H](N)C(=O)N(C)[C@H](C)C(=O)N[C@@H](Cc1ccccc1)C(=O)N(C)CC(N)=O (H-[Dmt][dNMeA]F[Sar]-NH2),55700

# Target: T1, Delta-type opioid receptor
# Assay: Agonist activity at human DOR expressed in HEK293 cells assessed as stimulation of ERK1/2 phosphorylation at 1 uM after 2 mins by Western blotting
# Type: functional, cell-based
# Procedure, shortened: as §1
row,Structure (SMILES),Activity
1,C[C@H](C(=O)N[C@H]1Cc2ccccc2CN(CC(N)=O)C1=O)N1Cc2cc(O)ccc2C[C@H](N)C1=O,Active
2,C[C@H](C(=O)N[C@@H](Cc1ccccc1)C(=O)N(C)CC(N)=O)N(C)C(=O)[C@@H](N)Cc1ccc(O)cc1 (H-Y[dNMeA]F[Sar]-NH2),Active
3,Cc1cc(O)cc(C)c1C[C@H](N)C(=O)N(C)[C@H](C)C(=O)N[C@@H](Cc1ccccc1)C(=O)N(C)CC(N)=O (H-[Dmt][dNMeA]F[Sar]-NH2),Active

# Target: T1, Delta-type opioid receptor
# Assay: Agonist activity at human DOR expressed in HEK293 cell membrane assessed as inhibition of forskolin-induced cAMP accumulation by liquid scintillation counting
# Type: functional, cell membranes
# Procedure, shortened: (§3)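 HEK293 cells stably expressing the μ- or δ-opioid receptor, prelabelled for 24 h with [3H]adenine. Cells treated with ligand (10 fM to 10 μM or 1 pM to 10 μM) plus 50 μM forskolin for 30 min at 37 °C. Read-out is [3H]cAMP over total [3H]adenine nucleotides by scintillation counting, given as percent of forskolin-stimulated accumulation.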
row,Structure (SMILES),EC50 [µM]
1,C[C@H](C(=O)N[C@@H](Cc1ccccc1)C(=O)N(C)CC(N)=O)N(C)C(=O)[C@@H](N)Cc1ccc(O)cc1 (H-Y[dNMeA]F[Sar]-NH2),0.96
2,Cc1cc(O)cc(C)c1C[C@H](N)C(=O)N(C)[C@H](C)C(=O)N[C@@H](Cc1ccccc1)C(=O)N(C)CC(N)=O (H-[Dmt][dNMeA]F[Sar]-NH2),4.4

# Target: T1, Delta-type opioid receptor
# Assay: Displacement of [3H]diprenorphine from human DOR expressed in HEK293 cell membrane by liquid scintillation counting
# Type: cell membranes
# Procedure, shortened: (§4)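 Membranes (20 μg) from HEK293 cells stably expressing μ- or δ-OR incubated with [3H]diprenorphine (3.75 nM) for 45 min at 30 °C in 50 mM Tris-HCl pH 7.5, 100 mM NaCl, 10 mM MgCl2. Nonspecific binding defined with 10 μM naloxone. Bound ligand collected by GF/C filtration and counted by liquid scintillation.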
row,Structure (SMILES),Ki [µM]
1,C[C@H](C(=O)N[C@H]1Cc2ccccc2CN(CC(N)=O)C1=O)N1Cc2cc(O)ccc2C[C@H](N)C1=O,0.16
2,C[C@H](C(=O)N[C@@H](Cc1ccccc1)C(=O)N(C)CC(N)=O)N(C)C(=O)[C@@H](N)Cc1ccc(O)cc1 (H-Y[dNMeA]F[Sar]-NH2),> 10
3,Cc1cc(O)cc(C)c1C[C@H](N)C(=O)N(C)[C@H](C)C(=O)N[C@@H](Cc1ccccc1)C(=O)N(C)CC(N)=O (H-[Dmt][dNMeA]F[Sar]-NH2),0.13

# Target: T2, Mu-type opioid receptor
# Assay: Agonist activity at human MOR expressed in HEK293 cell membrane assessed as inhibition of forskolin-induced cAMP accumulation by liquid scintillation counting
# Type: functional, cell membranes
# Procedure, shortened: as §3
row,Structure (SMILES),EC50 [nM]
1,C[C@H](C(=O)N[C@H]1Cc2ccccc2CN(CC(N)=O)C1=O)N1Cc2cc(O)ccc2C[C@H](N)C1=O,5.17
2,C[C@H](C(=O)N[C@@H](Cc1ccccc1)C(=O)N(C)CC(N)=O)N(C)C(=O)[C@@H](N)Cc1ccc(O)cc1 (H-Y[dNMeA]F[Sar]-NH2),3.28
3,Cc1cc(O)cc(C)c1C[C@H](N)C(=O)N(C)[C@H](C)C(=O)N[C@@H](Cc1ccccc1)C(=O)N(C)CC(N)=O (H-[Dmt][dNMeA]F[Sar]-NH2),0.079

# Target: T2, Mu-type opioid receptor
# Assay: Displacement of [3H]diprenorphine from human MOR expressed in HEK293 cell membrane by liquid scintillation counting
# Type: cell membranes
# Procedure, shortened: as §4
row,Structure (SMILES),Ki [µM]
1,C[C@H](C(=O)N[C@H]1Cc2ccccc2CN(CC(N)=O)C1=O)N1Cc2cc(O)ccc2C[C@H](N)C1=O,2.7
2,C[C@H](C(=O)N[C@@H](Cc1ccccc1)C(=O)N(C)CC(N)=O)N(C)C(=O)[C@@H](N)Cc1ccc(O)cc1 (H-Y[dNMeA]F[Sar]-NH2),1.1
3,Cc1cc(O)cc(C)c1C[C@H](N)C(=O)N(C)[C@H](C)C(=O)N[C@@H](Cc1ccccc1)C(=O)N(C)CC(N)=O (H-[Dmt][dNMeA]F[Sar]-NH2),0.06

# Organism: Homo sapiens
# Assay: Selectivity index, ratio of Ki for human DOR to Ki for human MOR by radioligand displacement assay
# Procedure, shortened: as §4
row,Structure (SMILES),Ratio Ki
1,C[C@H](C(=O)N[C@H]1Cc2ccccc2CN(CC(N)=O)C1=O)N1Cc2cc(O)ccc2C[C@H](N)C1=O,0.059
2,Cc1cc(O)cc(C)c1C[C@H](N)C(=O)N(C)[C@H](C)C(=O)N[C@@H](Cc1ccccc1)C(=O)N(C)CC(N)=O (H-[Dmt][dNMeA]F[Sar]-NH2),2.2

# Target: Opioid receptors; mu and delta (Mus musculus) (UniProt P42866+P32300)
# Assay: Agonist activity at MOR/DOR in NMRI mouse frontal cortex or spinal cord networks assessed as reduction in spinal cord network activity by electrophysiology assay relative to gabapentin
# Type: functional, tissue-based
# Parameters: scale not given: the % may be the effect or the level left
# Sequence of Opioid receptors; mu and delta (Mus musculus) (P32300 whole entry, looked up): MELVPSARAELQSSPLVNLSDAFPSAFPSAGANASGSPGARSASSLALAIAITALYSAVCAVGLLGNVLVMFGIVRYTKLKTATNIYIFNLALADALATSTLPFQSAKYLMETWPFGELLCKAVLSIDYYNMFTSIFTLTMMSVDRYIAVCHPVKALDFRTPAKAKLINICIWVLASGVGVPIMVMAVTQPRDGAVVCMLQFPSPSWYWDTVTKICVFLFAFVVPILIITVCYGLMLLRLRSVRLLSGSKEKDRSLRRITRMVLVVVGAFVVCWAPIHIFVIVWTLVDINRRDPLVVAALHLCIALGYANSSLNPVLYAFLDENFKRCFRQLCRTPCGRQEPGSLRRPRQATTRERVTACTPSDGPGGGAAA
# Sequence of Opioid receptors; mu and delta (Mus musculus) (P42866 whole entry, looked up): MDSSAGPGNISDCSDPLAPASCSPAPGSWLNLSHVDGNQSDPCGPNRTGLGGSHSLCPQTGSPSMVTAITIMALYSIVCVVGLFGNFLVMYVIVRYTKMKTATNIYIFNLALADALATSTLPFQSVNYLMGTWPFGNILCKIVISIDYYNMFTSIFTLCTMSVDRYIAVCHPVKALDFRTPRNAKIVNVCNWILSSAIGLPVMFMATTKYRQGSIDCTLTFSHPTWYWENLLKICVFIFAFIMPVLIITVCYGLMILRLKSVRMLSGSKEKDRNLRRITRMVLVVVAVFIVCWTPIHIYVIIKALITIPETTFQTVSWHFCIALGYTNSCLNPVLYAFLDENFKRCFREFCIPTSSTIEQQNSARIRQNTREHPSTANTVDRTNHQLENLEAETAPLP
row,Structure (SMILES),Activity [%]
1,C[C@H](C(=O)N[C@H]1Cc2ccccc2CN(CC(N)=O)C1=O)N1Cc2cc(O)ccc2C[C@H](N)C1=O,14
2,C[C@H](C(=O)N[C@@H](Cc1ccccc1)C(=O)N(C)CC(N)=O)N(C)C(=O)[C@@H](N)Cc1ccc(O)cc1 (H-Y[dNMeA]F[Sar]-NH2),3
3,Cc1cc(O)cc(C)c1C[C@H](N)C(=O)N(C)[C@H](C)C(=O)N[C@@H](Cc1ccccc1)C(=O)N(C)CC(N)=O (H-[Dmt][dNMeA]F[Sar]-NH2),1

# Target: T2, Mu-type opioid receptor
# Assay: Agonist activity at human MOR expressed in HEK293 cell membrane assessed as inhibition of forskolin-induced cAMP accumulation by liquid scintillation counting relative to control
# Type: functional, cell membranes
row,Structure (SMILES),Emax [%]
1,C[C@H](C(=O)N[C@H]1Cc2ccccc2CN(CC(N)=O)C1=O)N1Cc2cc(O)ccc2C[C@H](N)C1=O,78
2,C[C@H](C(=O)N[C@@H](Cc1ccccc1)C(=O)N(C)CC(N)=O)N(C)C(=O)[C@@H](N)Cc1ccc(O)cc1 (H-Y[dNMeA]F[Sar]-NH2),77
3,Cc1cc(O)cc(C)c1C[C@H](N)C(=O)N(C)[C@H](C)C(=O)N[C@@H](Cc1ccccc1)C(=O)N(C)CC(N)=O (H-[Dmt][dNMeA]F[Sar]-NH2),71

# Target: Kappa-type opioid receptor (Homo sapiens, UniProt P41145)
# Assay: Displacement of [3H]diprenorphine from human KOR expressed in HEK293 cell membrane by liquid scintillation counting
# Type: cell membranes
# Sequence of Kappa-type opioid receptor (P41145 whole entry): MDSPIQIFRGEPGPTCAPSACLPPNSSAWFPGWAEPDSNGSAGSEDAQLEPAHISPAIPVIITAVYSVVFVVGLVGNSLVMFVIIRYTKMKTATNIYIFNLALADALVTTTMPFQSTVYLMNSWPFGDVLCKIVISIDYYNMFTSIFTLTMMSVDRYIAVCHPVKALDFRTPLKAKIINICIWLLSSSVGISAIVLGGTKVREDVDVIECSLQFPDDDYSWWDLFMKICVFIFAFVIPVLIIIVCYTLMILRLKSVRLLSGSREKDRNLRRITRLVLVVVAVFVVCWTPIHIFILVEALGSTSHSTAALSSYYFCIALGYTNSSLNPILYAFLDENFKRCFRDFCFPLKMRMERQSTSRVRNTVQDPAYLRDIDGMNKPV
row,Structure (SMILES),Ki [µM]
1,C[C@H](C(=O)N[C@H]1Cc2ccccc2CN(CC(N)=O)C1=O)N1Cc2cc(O)ccc2C[C@H](N)C1=O,> 1000
2,C[C@H](C(=O)N[C@@H](Cc1ccccc1)C(=O)N(C)CC(N)=O)N(C)C(=O)[C@@H](N)Cc1ccc(O)cc1 (H-Y[dNMeA]F[Sar]-NH2),> 1000
3,Cc1cc(O)cc(C)c1C[C@H](N)C(=O)N(C)[C@H](C)C(=O)N[C@@H](Cc1ccccc1)C(=O)N(C)CC(N)=O (H-[Dmt][dNMeA]F[Sar]-NH2),> 1000

# Target: Delta-type opioid receptor (Rattus norvegicus, UniProt P33533)
# Assay: Displacement of [3H]deltorphin2 from DOR in rat brain homogenates by liquid scintillation counting
# Type: tissue-based
# Sequence of Delta-type opioid receptor (Rattus norvegicus, UniProt P33533) (P33533 whole entry): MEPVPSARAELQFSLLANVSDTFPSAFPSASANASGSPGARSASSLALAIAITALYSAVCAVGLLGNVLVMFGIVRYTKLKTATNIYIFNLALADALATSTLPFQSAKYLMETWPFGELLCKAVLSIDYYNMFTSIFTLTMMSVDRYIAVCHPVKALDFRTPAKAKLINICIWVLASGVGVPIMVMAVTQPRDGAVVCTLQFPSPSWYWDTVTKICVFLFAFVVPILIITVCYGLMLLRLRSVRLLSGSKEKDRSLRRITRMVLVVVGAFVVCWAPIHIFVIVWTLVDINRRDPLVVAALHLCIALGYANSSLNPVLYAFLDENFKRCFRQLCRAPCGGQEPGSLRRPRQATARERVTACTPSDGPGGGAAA
row,Structure (SMILES),IC50 [µM]
1,C[C@H](C(=O)N[C@H]1Cc2ccccc2CN(CC(N)=O)C1=O)N1Cc2cc(O)ccc2C[C@H](N)C1=O,0.0178
2,C[C@H](C(=O)N[C@@H](Cc1ccccc1)C(=O)N(C)CC(N)=O)N(C)C(=O)[C@@H](N)Cc1ccc(O)cc1 (H-Y[dNMeA]F[Sar]-NH2),0.0071
3,Cc1cc(O)cc(C)c1C[C@H](N)C(=O)N(C)[C@H](C)C(=O)N[C@@H](Cc1ccccc1)C(=O)N(C)CC(N)=O (H-[Dmt][dNMeA]F[Sar]-NH2),0.0049

# Target: T3, Opioid receptors; mu and delta
# Assay: Agonist activity at MOR/DOR in NMRI mouse spinal cord assessed as reduction in spinal cord network activity by electrophysiology assay
# Type: functional
# Procedure, shortened: as §2
row,Structure (SMILES),EC50
1,C[C@H](C(=O)N[C@H]1Cc2ccccc2CN(CC(N)=O)C1=O)N1Cc2cc(O)ccc2C[C@H](N)C1=O,6.7 nM
2,C[C@H](C(=O)N[C@@H](Cc1ccccc1)C(=O)N(C)CC(N)=O)N(C)C(=O)[C@@H](N)Cc1ccc(O)cc1 (H-Y[dNMeA]F[Sar]-NH2),1060 nM
3,Cc1cc(O)cc(C)c1C[C@H](N)C(=O)N(C)[C@H](C)C(=O)N[C@@H](Cc1ccccc1)C(=O)N(C)CC(N)=O (H-[Dmt][dNMeA]F[Sar]-NH2),2.87 ×10⁻¹⁰ M

# Target: Mu-type opioid receptor (Rattus norvegicus, UniProt P33535)
# Assay: Displacement of [3H]naloxone from MOR in rat brain homogenates by liquid scintillation counting
# Type: tissue-based
# Sequence of Mu-type opioid receptor (Rattus norvegicus, UniProt P33535) (P33535 whole entry): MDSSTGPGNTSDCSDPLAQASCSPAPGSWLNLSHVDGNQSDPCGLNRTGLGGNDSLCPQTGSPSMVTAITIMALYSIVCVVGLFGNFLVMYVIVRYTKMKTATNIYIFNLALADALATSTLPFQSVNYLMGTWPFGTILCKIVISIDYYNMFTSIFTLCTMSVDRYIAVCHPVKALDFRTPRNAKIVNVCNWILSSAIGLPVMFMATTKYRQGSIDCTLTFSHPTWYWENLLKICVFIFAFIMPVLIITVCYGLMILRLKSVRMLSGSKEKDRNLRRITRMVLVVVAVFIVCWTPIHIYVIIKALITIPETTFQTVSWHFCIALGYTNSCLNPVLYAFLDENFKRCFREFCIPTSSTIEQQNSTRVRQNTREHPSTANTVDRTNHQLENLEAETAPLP
row,Structure (SMILES),IC50 [µM]
1,C[C@H](C(=O)N[C@H]1Cc2ccccc2CN(CC(N)=O)C1=O)N1Cc2cc(O)ccc2C[C@H](N)C1=O,0.0208
2,C[C@H](C(=O)N[C@@H](Cc1ccccc1)C(=O)N(C)CC(N)=O)N(C)C(=O)[C@@H](N)Cc1ccc(O)cc1 (H-Y[dNMeA]F[Sar]-NH2),0.0281
3,Cc1cc(O)cc(C)c1C[C@H](N)C(=O)N(C)[C@H](C)C(=O)N[C@@H](Cc1ccccc1)C(=O)N(C)CC(N)=O (H-[Dmt][dNMeA]F[Sar]-NH2),0.0003
